A selection: hits, their analogues and other compounds. The true share with any hit is near 1.6%.
Dynein cargo inh = inhibitors of GR-EGFP nuclear translocation, primary screen, dynein cargo transport inhibitor project, imaging, high-content, 3617.4 mouse cells | z-score, hits read low | test concentration mostly 20 µM; stimulated with dexamethasone, 1 µM; stronger effect = lower value | hit rate 0.47% among 220,000;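 active = plate z-score of nuclear minus cytoplasmic receptor signal below a set negative limit, without overly bright fluorescence or cell loss, cut at about -3.5 in these data, passing the limit was not always enough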;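 also: z-score of nuclear minus cytoplasmic ring GR-EGFP intensity difference per well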
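Buffer or medium: tet-free, stripped-serum medium; Also added: dexamethasone, 1.0 µM final; Technique: high-content fluorescence imaging after fixation; Times: 48 h induction, 1 h compound, 30 min dex at 37 °C; Read-out: per-cell GR-EGFP intensity, nucleus versus surrounding cytoplasmic ring, well-averaged.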
ABHD5 PLIN5 PPI = ABHD5-PLIN5 interaction inhibitors, primary screen, cell lysate, split luciferase complementation, luminescence. hit rate 0.78% among 360,000. Perilipin-5 (Homo sapiens) + 1-acylglycerol-3-phosphate O-acyltransferase ABHD5 (Homo …. Split G. princeps luciferase complementation, 4 h. inhibition, % at 4 µM. AID 602281, 2012;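 active = inhibition above the mean inhibition across every tested compound plus 3 SD, cut at about 22% in these data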;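 also: 0% = DMSO only wells and the 100% control is not disclosed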
NOD2-RIPK2 inh = NOD2-RIPK2 binding disruptors in cells, primary screen, fluorescence, CHO cells, BLA complementation; CCF4 ratio; inhibition, % at 4.98 µM; AID 624267, 2012; hit rate 0.38% among 360,000; in the data active = inhibition above about 21%;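 also: 0% = vehicle only and 100% = reference blocker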
Target sequence (O43353 whole entry, looked up): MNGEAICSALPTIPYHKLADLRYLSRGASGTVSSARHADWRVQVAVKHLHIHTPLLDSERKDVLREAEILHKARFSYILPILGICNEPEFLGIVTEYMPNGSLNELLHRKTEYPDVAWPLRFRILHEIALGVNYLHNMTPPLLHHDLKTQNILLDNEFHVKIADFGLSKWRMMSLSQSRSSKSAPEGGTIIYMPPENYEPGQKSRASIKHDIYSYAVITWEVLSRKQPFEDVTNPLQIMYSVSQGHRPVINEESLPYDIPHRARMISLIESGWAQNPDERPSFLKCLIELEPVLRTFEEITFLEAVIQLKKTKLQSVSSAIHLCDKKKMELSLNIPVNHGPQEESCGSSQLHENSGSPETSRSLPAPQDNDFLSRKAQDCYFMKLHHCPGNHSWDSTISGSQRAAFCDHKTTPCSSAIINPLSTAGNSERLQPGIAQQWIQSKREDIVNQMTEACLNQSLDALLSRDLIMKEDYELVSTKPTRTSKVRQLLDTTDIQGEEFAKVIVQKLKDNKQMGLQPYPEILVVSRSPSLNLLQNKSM
TLR4-MyD88 BLA = inhibitors of TLR4-MyD88 association in cells, primary screen, cell-based, HeLa CL3-4, BLA complementation, FRET ratio | inhibition, % at 8.4 µM | AID 861, 2007 | Toll-like receptor 4 (Homo sapiens) + Myeloid differentiation primary response protein … | hit rate 0.18% among 200,000 | HeLa CL3-4 TLR4/MyD88 BLA complementation; in the data active = inhibition above about 25%;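 also: 0% = vehicle and 100% = reference inhibitor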
Beta2AR agonist = beta2AR agonists driving receptor internalization, primary screen, cell-based, FAP fluorogen, flow cytometry; Am2.2-beta2AR cells; response, % (test concentration not listed); hit rate 0.43% among 340,000; AID 504454, 2011;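 active = response above a set limit, near 3 SD of response in nonfluorescent compounds, cut at about 42% in these data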
TLR9-MyD88 inh = inhibitors of TLR9-MyD88 association in cells, primary screen, cell-based, CHO, BLA complementation, fluorescence; inhibition, % at 4.98 µM; CCF4 FRET ratio; hit rate 0.21% among 340,000;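 active = inhibition above the mean over all tested compounds plus 3 SD, cut at about 21% in these data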;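 also: 0% = DMSO only wells and 100% = clavulanate BLA inhibitor control wells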
ABHD5-PLIN5 conf = ABHD5-PLIN5 interaction inhibitors, confirmation, biochemical, luminescence; shares compounds with ABHD5 PLIN5 PPI; inhibition, % at 4 µM; hit rate 67% among 2,200; in the data active = inhibition above about 23%;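 also: 0% = DMSO vehicle wells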
HNF4 split-luc = HNF4 dimerization inhibitors, counter-screen for ABHD5-PLIN5 interaction inhibitor project, biochemical, split-luciferase complementation, luminescence. shares compounds with ABHD5 PLIN5 PPI. inhibition, % at 4 µM. AID 651674, 2012. hit rate 77% among 2,200;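 active = mean inhibition across replicate wells exceeding the computed hit threshold, cut at about 13% in these data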;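 also: light from luciferase halves that rejoin when HNF4 fusion proteins dimerize; 0% = DMSO only wells and the 100% control is not given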
Numbers without * were called inactive; · = no result shown; ! = not active in a repeat.

SMILES	Dynein cargo inh	ABHD5 PLIN5 PPI	NOD2-RIPK2 inh	TLR4-MyD88 BLA	Beta2AR agonist	TLR9-MyD88 inh	ABHD5-PLIN5 conf	HNF4 split-luc
CCN(CC)CCOCCOC(=O)C1(c2ccccc2)CCCC1	·	58.2*	-6.7	·	1.6	9.6	76.8*	36.3*
O=C(/C=C/c1ccccc1)CC(O)(c1ccccc1)C(F)(F)C(F)F (configuration not stated)	-2.15	82.2*	1.9	5.5	32.6	-4.2	98.3*	77.0*
COc1ccccc1C(=O)NC(=O)COC(=O)Cc1ccccc1[N+](=O)[O-]	·	10.1	-5.3	·	7.0	6.4	·	·
Cc1ccc(NC(=O)CCc2nnc3ccc(NCc4ccco4)nn23)nc1	·	38.8*	-2.4	·	-0.5	-6.4	14.2	24.1*
CCc1ccc(NC(=O)c2cc(S(=O)(=O)N3CCCC3)ccc2F)cc1	·	5.2	-1.8	·	·	0.7	·	·
CCN(CCCc1ccccc1)CCCc1ccccc1	0.446	37.9*	-6.9	·	3.6	1.4	74.3*	32.8*
Cc1cccc(-n2ncc3c(=O)[nH]c(SCC(=O)N4CC(=O)Nc5ccccc54)nc32)c1	·	-5.7	1.5	·	4.3	-3.1	·	·
Cc1ccc(N2C(=O)NC(NS(=O)(=O)c3ccccc3)(C(F)(F)F)C2=O)cc1 (configuration not stated)	·	2.5	-3.6	·	5.2	-0.3	·	·
Cc1ccc(/C=C/C(=O)Nc2cccnc2)o1	-0.873	21.1	-1.0	-10.7	1.2	-0.5	·	·
CCc1ccc2[nH]c(=O)c(CN(Cc3ccccc3OC)Cc3nnnn3Cc3ccco3)cc2c1	-1.59	32.0*	-11.2	-5.3	12.9	-7.4	5.7	10.3
CCOC(=O)CNC(c1ccccc1)c1cc(Br)ccc1NC(=O)CCN1CCOCC1 (configuration not stated)	-2.91	24.2*	-5.9	6.2	0.8	1.1	3.0	39.0*
COc1ccc(OC)c(C(=O)/C=C/c2cccnc2)c1	·	38.5*	2.4	·	3.8	5.2	61.1*	63.1*
CCC(=O)N1Cc2cc(C(=O)NCC(F)(F)F)nc(-c3cccc(-c4cncnc4)c3)c2[C@H]1CCO	·	4.9	-2.9	·	·	·	·	·
CN1C/C(=C/c2ccncc2)C(=O)/C(=C/c2ccncc2)C1	·	1.1	-2.4	·	6.7	0.5	·	·
Cc1ccc(C)c(S(=O)(=O)N2CCN(C(=O)Cn3c(=O)cnc4ccccc43)CC2)c1	·	-8.2	-4.5	·	-4.6	0.9	·	·
COc1ccc(NC(=O)c2cc(C3CCCCN3C(=O)c3cc(C(C)(C)C)nn3C)on2)c(C)c1 (configuration not stated)	·	-3.5	-9.8	·	·	·	·	·
NC(c1ccccc1)c1csc(Nc2cc(Oc3ccccc3)ncn2)n1 (configuration not stated)	·	1.5	16.0	·	·	·	·	·
CCOc1nc(NC2CCCC2)nc(N2CCC(C)CC2)n1	·	-0.1	-10.4	·	-6.5	8.4	·	·
C=C1C(=O)O[C@@H]2[C@H]3O[C@]3(C)CC/C=C(\C)CC[C@@H]12	·	5.2	-0.3	·	5.7	2.7	·	·
CCCN(C(=O)c1cc(S(=O)(=O)N2CCN(CC)CC2)ccc1Cl)C1CCS(=O)(=O)C1 (configuration not stated)	·	25.8*	4.9	·	8.9	4.3	3.5	2.6
COc1cccc(C(=O)/C=C/c2ccc(N3CCCCC3)c([N+](=O)[O-])c2)c1	-0.563	29.0*	2.9	3.8	1.8	-0.5	86.6*	73.1*
O=CC1=C(c2ccccc2)Oc2ccccc2O1	·	30.0*	-6.4	·	66.6*	-6.9	72.9*	31.0*

High-throughput results as filed in PubChem.
